Key:
Chlamydia trachomatis [1] = experiment: Antichlamydial activity against Chlamydia trachomatis serovar L2 infected in human HeLa 299 cells assessed as reduction in number of inclusion bodies measured after 44 to 48 hrs by DAPI staining-based HCS assay; assay type: functional, organism-based
Method in brief: (§1)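 HeLa299 cells are seeded at 15,000/well, cultured overnight at 37 °C with 5% CO2 in RPMI with 10% FBS and 2 mM […], then infected with serovar L2 454/Bu at MOI about 0.3 in HBSS. At 1 h the inoculum is replaced with medium containing 0.5% DMSO and 1:1 serial dilutions of compound over eleven concentrations. After 44–48 h, cells are fixed in methanol for 5 min. Inclusions are stained with rabbit anti-Chlamydia antibody, a FITC secondary, and DAPI. Inclusions over 130 µm² are counted by automated imaging and expressed as % of DMSO-control inclusions. IC50 is from nonlinear regression of at least three independent experiments.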

[2] = Cytotoxicity against human HeLa 299 cells assessed as reduction in cell viability after 48 hrs by XTT assay; assay type: cell-based
Method in brief: (§2)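 HeLa299 cells are seeded at 7000/well and cultured overnight in RPMI with 10% FBS and 2 mM […] at 37 °C with 5% CO2. The medium is then swapped for phenol red-free DMEM with 0.5% DMSO, with or without compound at 25 and 50, in at least three replicate wells each, for 48 h. XTT with activation reagent is read after 2.5 h at 475 minus 660 nm, blank-corrected, and expressed as % of DMSO control.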

[3] = Cytotoxicity against human HeLa 299 cells assessed as cell viability at 25 uM after 48 hrs by XTT assay relative to control; assay type: cell-based; settings: read-out: Activity; method in brief: as §2
[4] = Cytotoxicity against human HeLa 299 cells assessed as cell viability at 50 uM after 48 hrs by XTT assay relative to control; assay type: cell-based; settings: for viability at 48 h, 50 µM: HeLa 299 cells, read-out: Activity; for Activity: 48 h, 50 µM; method in brief: as §2
Chlamydia trachomatis [5] = experiment: Antichlamydial activity against Chlamydia trachomatis serovar L2 454/Bu infected in human HeLa 299 cells assessed as reduction in number of inclusion bodies measured after 44 to 48 hrs by DAPI staining-based HCS assay; assay type: functional, organism-based; method in brief: as §1
[6] = Cytotoxicity against human HeLa 299 cells assessed as reduction in cell viability at 25 uM after 48 hrs by XTT assay
Chlamydia trachomatis [7] = experiment: Antichlamydial activity against Chlamydia trachomatis serovar D […] infected in human HeLa 299 cells assessed as reduction in number of inclusion bodies measured after 44 to 48 hrs by DAPI staining-based HCS assay; assay type: functional, organism-based
Chlamydia trachomatis [8] = experiment: Antichlamydial activity against Chlamydia trachomatis serovar A […] infected in human HeLa 299 cells assessed as reduction in number of inclusion bodies measured after 44 to 48 hrs by DAPI staining-based HCS assay; assay type: functional, organism-based

| Structure (SMILES) | IC50 (Chlamydia trachomatis [1]) | IC50 (Chlamydia trachomatis [5]; read-out: IC50) | IC50 (Chlamydia trachomatis [5]; read-out: pIC50 (converted)) | IC50 (Chlamydia trachomatis [7]) | IC50 (Chlamydia trachomatis [8]) | Activity [2] | viability at 48 h, 25 µM [3] | viability at 48 h, 50 µM [4] | Activity [6] | Activity [4] |
| --- | --- | --- | --- | --- | --- | --- | --- | --- | --- | --- |
| CC1COc2c(N3CCN(C)CC3)c(F)cc3c(=O)c(C(=O)O)cn1c23 (centres undefined) [OFLOXACIN] | 0.666 µM |  |  |  |  |  |  |  |  |  |
| Oc1ccc(-c2oc3ccc(F)cc3c2-c2ccnc(F)c2)cc1 |  |  |  |  |  | Dose-dependent effect | 107% | 53% |  |  |
| COc1ccc(-c2oc3ccccc3c2-c2ccc(OC)cc2)cc1 |  | 11.6 µM | 11.6 µM |  |  |  | 92% | 94% |  |  |
| Oc1ccc(-c2oc3cc(O)ccc3c2-c2ccc(F)cc2)cc1 |  |  |  |  |  | Dose-dependent effect | 105% | 42% |  |  |
| Oc1ccc(-c2oc3ccccc3c2-c2cccnc2)cc1 |  |  |  |  |  | Dose-dependent effect | 79% | 61% |  |  |
| COc1ccc(-c2oc3ccc(F)cc3c2-c2ccc(OC)cc2)cc1 |  | 15.2 µM | 15.2 µM |  |  |  | 82% | 99% |  |  |
| Oc1ccc(-c2oc3ccccc3c2-c2ccc(O)cc2)cc1 |  |  |  |  |  | Dose-dependent effect | 74% | 32% |  |  |
| Oc1ccc(-c2oc3cc(O)ccc3c2-c2ccnc(F)c2)cc1 |  |  |  |  |  |  |  | < 70% | Toxic |  |
| COc1ccc(-c2oc3ccccc3c2-c2cccnc2)cc1 | 1 µM | 2.4 µM | 2.44 µM | 2.44 µM | 2.63 µM |  | 82% | 103% |  |  |
| c1ccc(COc2ccc(-c3oc4ccccc4c3-c3cccnc3)cc2)cc1 |  | 15 µM | 15 µM |  |  |  | 76% | 82% |  |  |
| Oc1ccc(-c2oc3ccccc3c2-c2ccnc(F)c2)cc1 |  |  |  |  |  | Dose-dependent effect | 90% | 52% |  |  |
| Oc1ccc(-c2oc3ccc(F)cc3c2-c2ccc(O)cc2)cc1 |  |  |  |  |  |  |  | < 70% | Toxic |  |
| COc1ccc(C2c3ccc(OC)cc3OC2c2ccccc2)cc1 (racemic) |  |  |  |  |  |  |  | < 70% | Toxic |  |
| COc1ccc2c(c1)OC(c1ccccc1)C2c1ccc(F)c(F)c1 (racemic; 39) |  |  |  |  |  |  |  |  | Toxic | < 70% |
| CC[C@H]1OC(=O)[C@H](C)[C@@H](O[C@H]2C[C@@](C)(OC)[C@@H](O)[C@H](C)O2)[C@H](C)[C@@H](O[C@@H]2O[C@H](C)C[C@H](N(C)C)[C@H]2O)[C@](C)(O)C[C@@H](C)CN(C)[C@H](C)[C@@H](O)[C@]1(C)O [AZITHROMYCIN] | 0.727 µM |  |  |  |  |  |  |  |  |  |
| COc1ccc(-c2oc3cc(OC)ccc3c2-c2ccc(OC)cc2)cc1 |  | 12.8 µM | 12.8 µM |  |  |  | 106% | 100% |  |  |
| COc1ccc(-c2oc3cc(OC)ccc3c2-c2ccc(F)cc2)cc1 |  |  |  |  |  |  |  | < 70% | Toxic |  |
| Oc1ccc(-c2oc3ccccc3c2-c2cccc(F)c2)cc1 |  |  |  |  |  |  |  | < 70% | Toxic |  |
| COc1cccc(-c2oc3ccc(F)cc3c2-c2ccc3c(c2)OCO3)c1 |  |  |  |  |  |  |  | < 70% | Toxic |  |
| COc1ccc(-c2oc3cc(OC)ccc3c2-c2ccc(C(F)(F)F)cc2)cc1 |  |  |  |  |  | Dose-dependent effect | 84% | 45% |  |  |
| COc1ccc(-c2oc3cc(OC)ccc3c2-c2ccc(F)c(F)c2)cc1 |  | 27 µM | 27 µM |  |  |  | 96% | 101% |  |  |

Now from value to compound, other results behind:

| IC50 (Chlamydia trachomatis [1]) | IC50 (Chlamydia trachomatis [5]; read-out: IC50) | IC50 (Chlamydia trachomatis [5]; read-out: pIC50 (converted)) | IC50 (Chlamydia trachomatis [7]) | IC50 (Chlamydia trachomatis [8]) | Structure (SMILES) | Activity [2] | viability at 48 h, 25 µM [3] | viability at 48 h, 50 µM [4] | Activity [6] | Activity [4] |
| --- | --- | --- | --- | --- | --- | --- | --- | --- | --- | --- |
|  | 25.8 µM | 25.8 µM |  |  | COc1cccc(C2Oc3ccc(F)cc3C2c2ccc3c(c2)OCO3)c1 (racemic) |  | 88% | 103% |  |  |
| 0.965 µM | 2 µM | 2.04 µM | 2.04 µM | 1.6 µM | COc1ccc(-c2oc3ccccc3c2-c2ccnc(F)c2)cc1 |  | 84% | 97% |  |  |
|  | 19.8 µM | 19.9 µM |  |  | COc1cccc(C2Oc3ccc(F)cc3C2c2ccc(F)c(F)c2)c1 (racemic) |  | 80% | 118% |  |  |
|  | 25.4 µM | 25.4 µM |  |  | c1ccc(C2Oc3ccccc3C2c2ccccc2)cc1 (racemic) |  | 72% | 88% |  |  |
|  | 10.6 µM | 10.6 µM |  |  | COc1ccc(C2c3ccc(OC)cc3OC2c2cccc(OC)c2)cc1 (racemic) |  | 76% | 90% |  |  |
| 1.81 µM | 2.7 µM | 2.73 µM | 2.19 µM | 1.34 µM | COc1ccc(-c2oc3cc(OC)ccc3c2-c2ccnc(F)c2)cc1 |  | 68% | 93% |  |  |
|  | 25 µM | 25 µM |  |  | N#Cc1cccc(C2c3ccccc3OC2c2ccccc2)c1 (racemic) |  | 90% | 96% |  |  |
|  | 8.7 µM | 8.73 µM |  |  | COc1ccc(-c2oc3ccccc3c2-c2ccc(F)c(F)c2)cc1 |  | 90% | 96% |  |  |
| 4.73 µM | 4.2 µM | 4.21 µM | 5.04 µM | 1.84 µM | COc1ccc(-c2oc3ccc(F)cc3c2-c2ccnc(F)c2)cc1 |  | 90% | 103% |  |  |
|  | 27.2 µM | 27.2 µM |  |  | Fc1ccc(C2c3ccccc3OC2c2ccccc2)cc1F (racemic) |  | 75% | 87% |  |  |
|  | 22.1 µM | 22.1 µM |  |  | COc1ccc(-c2oc3ccccc3c2-c2cccc(F)c2)cc1 |  | 79% | 84% |  |  |
| 0.581 µM | 1 µM | 0.998 µM | 0.7 µM | 0.079 µM | COc1cccc(C2Oc3cc(OC)ccc3C2c2ccc(F)c(F)c2)c1 (racemic) |  | 93% | 95% |  |  |
|  | 23.4 µM | 23.4 µM |  |  | COc1ccc2c(c1)OC(c1ccccc1)C2c1ccc(F)c(F)c1 (racemic; 38) |  | 84% |  |  | 102% |
|  | 24.9 µM | 24.9 µM |  |  | Fc1cccc(C2c3cc(F)ccc3OC2c2ccccc2)c1 (racemic) |  | 83% | 84% |  |  |

— ChEMBL document CHEMBL4138246, “Natural product inspired library synthesis - Identification of 2,3-diarylbenzofuran and 2,3-dihydrobenzofuran based inhibitors of Chlamydia trachomatis” (Eur J Med Chem, 2018)
